GalR3 antag: GalR3 antagonists in HEK293 cells, primary screen, cell-based, fluorescence readout; HEK293 GalR3-CNG cAMP membrane potential fluorescence; galR3 body fused to GalR1 C-terminus; inhibition, % at 3 µM; AID 651719, 2012; actives 0.44% (n = 360,000);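 active = inhibition above the screen-wide average plus 3 SD, cut at about 13% in these data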;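 note: forskolin and galanin both at EC90 stimulate the cells; cAMP rise reported by CNG channel membrane potential dye signal; 0% = forskolin plus galanin with DMSO and 100% = forskolin alone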
Target sequence (O60755 1-299 limits assumed): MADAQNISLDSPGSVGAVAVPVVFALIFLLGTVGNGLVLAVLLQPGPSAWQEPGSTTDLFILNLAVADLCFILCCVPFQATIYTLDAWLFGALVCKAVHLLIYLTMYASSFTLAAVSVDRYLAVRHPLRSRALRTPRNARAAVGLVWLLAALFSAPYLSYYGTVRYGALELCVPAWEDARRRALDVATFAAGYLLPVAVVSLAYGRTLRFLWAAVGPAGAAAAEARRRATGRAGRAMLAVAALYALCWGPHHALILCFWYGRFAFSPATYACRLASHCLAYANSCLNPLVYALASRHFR
NR2E3 ag-1: inhibitors of NR2E3-RetCOR corepressor binding, primary screen, NR2E3 agonist project, biochemical, TR-FRET, GST-NR2E3, biotin-RetCOR | Photoreceptor-specific nuclear receptor (Homo sapiens), Q9Y5X4 | 1536-well | inhibition of corepressor binding, % at 4.78 µM | actives 0.12% (n = 320,000) | AID 2300, 2010;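 active = percent inhibition above the cutoff of mean plus 3 SD of all tested compounds, set per screening campaign, cut at about 20% in these data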;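 note: 0% = DMSO wells and 100% = biotin wells as full block of FRET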
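Material: NR2E3–RetCOR corepressor complex | Quantity: 1.35 nM GST-tagged NR2E3 final | Schedule: 5 h at 4 °C | Replication: Singlicate compound wells | Reagent: RetCOR corepressor, biotinylated, 7 nM | Controls: Biotin wells as high control, 0.6% DMSO wells as low control | Signal: TR-FRET, Eu(K)-anti-GST donor, streptavidin-D2 acceptor, ex 340, em 617/671 nm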
NadD block: inhibitors of S. aureus NadD, primary screen, biochemical, colorimetric, uHTS. Nicotinate-nucleotide adenylyltransferase NadD (Staphylococcus aureus N315). purified NadD enzyme, colorimetric absorbance read-out. inhibition, % at 20 µM. actives 0.78% (n = 360,000); in the data active = inhibition above about 26%
MsrA inhibitor: bovine MsrA enzyme inhibitors, primary screen, biochemical, absorbance, HTS; actives 0.75% (n = 360,000); AID 651718, 2012; inhibition, % at 15.5 µM; Methionine sulfoxide reductase A (Bos taurus); purified bovine MsrA, absorbance read-out; in the data active = inhibition above about 4.5%;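 note: 0% = vehicle wells with enzyme and 100% = reference inhibitor wells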
MsrA act: bovine MsrA enzyme activators, primary screen, biochemical, absorbance, HTS. AID 602163, 2012. Methionine sulfoxide reductase A (Bos taurus). activation, % at 10.6 µM. purified bovine MsrA, absorbance read-out. actives 0.3% (n = 360,000); in the data active = activation above about 7.5%;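 note: 0% = vehicle and 100% = reference activator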
NR2E3 ag-2: NR2E3 agonists in two-hybrid cells, primary screen, cell-based, luminescence, CHO-S, Gal4-NCOR/VP16-NR2E3; luciferase; Photoreceptor-specific nuclear receptor (Homo sapiens), Q9Y5X4; AID 602229, 2012; actives 0.35% (n = 360,000); inhibition of corepressor binding, % at 3.98 µM;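 active = inhibition above the mean of all tested compounds plus 3 SD, cut at about 70% in these data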;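 note: 0% = DMSO with NR2E3 transfected cells and 100% = cells lacking NR2E3 construct; higher means lower luciferase signal from less NR2E3 corepressor binding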
* marks the source's active call; other numbers are inactive results; · = no result shown. Only some compounds are listed: those with a hit (about 2.5% of all), similar ones and a draw of the others.

SMILES	GalR3 antag	NR2E3 ag-1	NadD block	MsrA inhibitor	MsrA act	NR2E3 ag-2
CC(=O)c1ccc(Nc2nc(C(C)N)cs2)cc1 (stereo unspecified)	-6	·	20	4.6*	-6	-2
COc1c(O)cc2c(c1O)[C@@H]1O[C@H](CO)[C@@H](O)[C@H](O)C1OC2=O (stereo partly specified)	13*	-1	-1	1	-2	-12
N#Cc1ccccc1CN1C(=O)S/C(=C/c2cccn2-c2ccc(C(=O)O)cc2)C1=O	0	2	7	1	-5	22
COc1ccc(/C=C2\Oc3cc(OCC(=O)N4CCC[C@H]4C(=O)O)ccc3C2=O)cc1OC	·	-1	3	·	-7	-10
N#C/C(=C(/O)CSc1ccccn1)c1nc2ccccc2s1	-3	0	3	1	-2	-15
COc1ccc(OC)c(C(Nc2ccccc2)P(=O)(OC(C)C)OC(C)C)c1 (stereo unspecified)	1	0	-4	0	1	16
N#CC1=C(N)n2c(s/c(=C\c3ccco3)c2=O)=C(C#N)C1c1ccco1 (stereo unspecified)	-2	7	50*	3	-5	-47
CCC(=O)N1CC2(CC(c3cccc(NC(=O)CC(c4ccccc4)c4ccccc4)c3)=NO2)C[C@H]1C(N)=O (stereo partly specified)	-1	5	-7	0	1	-4
CCN(C(=O)CN1C(=O)S/C(=C\C=C\c2ccccc2)C1=O)C1CCS(=O)(=O)C1 (stereo unspecified)	2	1	4	4.6*	-6	16
CC[C@H](C)C1OC(=O)[C@@H](C)[C@@H](CC)NC(=O)[C@H](C)N(C)C(=O)C(C)(C)C(=O)C(C)NC(=O)[C@H](Cc2ccc(OC)cc2)N(C)C(=O)[C@H](C(C)C)N(C)C(=O)CNC(=O)[C@H](CC(C)C)N(C)C(=O)CNC1=O (stereo partly specified)	·	·	-9	·	3	81*
COC(=O)C(=CC(=CN(C)C)C=C(C(=O)OC)C(=O)OC)C(=O)OC	-3	-2	-2	4.5*	-5	15
CC(C)OC(=O)C(C(=O)C(F)(F)F)c1cc(NS(=O)(=O)c2ccc3ccccc3c2)c2ccccc2c1O (stereo unspecified)	·	-1	55*	·	-10	15
CN(C)CCN(C(=O)C1CCN(S(=O)(=O)c2cccs2)CC1)c1nc2ccc(F)cc2s1	4	-3	-1	-1	-3	-19
Cc1ccc2nc(/C(C#N)=C\c3cc(C)n(-c4cccc([N+](=O)[O-])c4)c3C)[nH]c2c1	-5	-7	29*	2	-5	-18
O=C(NCc1nc2ccccc2[nH]1)C1=C[C@@H](c2ccc(Br)cc2)C[C@@H](OCc2ccc(CO)cc2)O1	0	4	26	0	-9	16
CC(C)Sc1nc(C(F)(F)F)cc(=O)n1-c1ccccc1	-4	-1	-2	0	14*	-19
Nc1ccc(C(=O)N/N=C/c2ccc(N3CCOCC3)s2)cc1	1	·	-3	3	0	-50
Cc1ccc(/C=N/NC(=O)c2ccco2)cc1	1	-1	-11	0	-4	-110
O=c1[nH]c(/C=C\c2ccc(O)c(Cl)c2)nc(O)c1[N+](=O)[O-]	-11	0	-2	4.6*	-2	-20
COc1ccc(CCN(C)c2ccc(S(=O)(=O)N3CCCC3)cc2[N+](=O)[O-])cc1OC	-6	-1	-6	2	-7	0
O=C(N/N=C/c1cc([N+](=O)[O-])ccc1O)c1cccc(NC(=O)c2cccc(Cl)c2)c1	-8	8	63*	1	-5	16
Cc1ccc(C(=O)Nc2ccc(F)cc2F)o1	-3	-4	1	-1	-4	-17
Nc1[nH]c(N=NC(=O)c2ccccc2O)c2ccccc12	3	-5	3	4.6*	-10	3
CN(c1ccccc1)S(=O)(=O)c1ccc(NC(=S)NC(=O)c2ccccc2)cc1	-1	3	-6	2	-12	9
CCN(CC)S(=O)(=O)c1cc(NC(=O)C(C)N2CCc3ccccc32)ccc1C (stereo unspecified)	1	3	0	0	-3	-8
SMILES	GalR3 antag	NR2E3 ag-1	NadD block	MsrA inhibitor	MsrA act	NR2E3 ag-2
O=C(N/N=C/c1ccc2c(c1)OCCO2)c1ccncc1	-4	1	-9	4.5*	-4	-25
O=C(O)c1cccc(S(=O)(=O)NCC2CCCO2)c1 (stereo unspecified)	-4	3	-5	0	0	-24
CCOC(=O)c1cc(-c2ccccc2)sc1NC(=O)COC(=O)c1ccc(Cl)c(S(N)(=O)=O)c1	·	2	42*	·	-2	-25
CCC(=O)N1c2ccccc2NC2=C(C(=O)CC(c3ccco3)C2)C1c1ccco1 (stereo unspecified)	-2	-2	-2	4.6*	-4	-25
O=C1NC(=O)C(=CC=Cc2ccccc2)S1	-6	·	2	4.6*	-7	-86
CSc1nc(N)nc2c1ncn2C1OC(CO)C(O)C1O (stereo unspecified)	-4	·	-1	0	0	-15
COc1cc(NCCCC(C)N)c2ncccc2c1 (stereo unspecified)	-2	·	4	-1	12*	-16
Oc1ccc(/C=N/Nc2ccnc3cc(Cl)ccc23)c(O)c1O	-5	-1	59*	2	-4	-29
O=C1N=C(N2CCC(Cc3ccccc3)CC2)S/C1=C/c1cn[nH]c1-c1ccccc1	1	-1	41*	2	-8	-8
Cc1cc(NC(=O)CSc2nnc(CNc3cccc(C(F)(F)F)c3)n2Cc2ccco2)no1	-5	0	0	0	-9	14
COc1cccc(CN2CCCC(C(=O)N3CCCCC3)C2)c1OC (stereo unspecified)	-4	-2	3	1	-2	-17
CCn1c(SCC(=O)Nc2ccc(OC)c(S(=O)(=O)N3CCCCC3)c2)nnc1C1CC1	-1	·	-2	-1	-4	0
CCc1ccc2c(c1)NC(=O)C2(C)Cc1ccccc1 (stereo unspecified)	-8	·	-2	1	-6	-9
CN(c1ccccc1)S(=O)(=O)c1cc(Cl)ccc1Cl	-7	0	-4	1	0	-8
COc1cccc(OC)c1-c1nn2c(-c3cc(-c4ccccc4)n[nH]3)nnc2s1	-3	-14	52*	0	-3	-3
O=C(/C=C/c1c(Cl)cccc1Cl)NCCc1ccccc1	-2	1	-7	1	8.0*	-66
O=C(c1cc(C2CC2)nn1-c1ccccc1)N1CCN(Cc2ccccc2F)CC1	-3	·	-6	-1	5	-17
O=C(NCCc1ccccc1)c1ccc2nc(-c3ccco3)c(-c3ccco3)nc2c1	·	4	40*	·	-3	-40
CC(=O)c1c(OC(=O)c2ccco2)c2ccccc2n1C	-1	-13	-6	4.6*	-2	-11

Source: PubChem
